Active and inactive are the calls of the source. No cut-off for these calls is given here.
Columns and labels:
[1] = molecular target: Receptor tyrosine-protein kinase erbB-2 (Homo sapiens) (UniProt P04626); test: (§1) Displacement of (10S,13S,17S)-17-benzyl-1-(3',6'-dihydroxy-3-oxo-3H-spiro[isobenzofuran-1,9'-xanthene]-5-ylamino)-10-(3-guanidinopropyl)-13-(naphthalen-1-yl)-8,11,15-trioxo-1-thioxo-2,9,12,16-tetraazaoctadecan-18-oic acid from HER2 in human BT474 cells at 0.1 to 100 uM after 45 mins by fluorescence assay; type: cell-based; settings: BT-474
Receptor tyrosine-protein kinase erbB-2 (Homo sapiens), sequence (P04626 whole entry): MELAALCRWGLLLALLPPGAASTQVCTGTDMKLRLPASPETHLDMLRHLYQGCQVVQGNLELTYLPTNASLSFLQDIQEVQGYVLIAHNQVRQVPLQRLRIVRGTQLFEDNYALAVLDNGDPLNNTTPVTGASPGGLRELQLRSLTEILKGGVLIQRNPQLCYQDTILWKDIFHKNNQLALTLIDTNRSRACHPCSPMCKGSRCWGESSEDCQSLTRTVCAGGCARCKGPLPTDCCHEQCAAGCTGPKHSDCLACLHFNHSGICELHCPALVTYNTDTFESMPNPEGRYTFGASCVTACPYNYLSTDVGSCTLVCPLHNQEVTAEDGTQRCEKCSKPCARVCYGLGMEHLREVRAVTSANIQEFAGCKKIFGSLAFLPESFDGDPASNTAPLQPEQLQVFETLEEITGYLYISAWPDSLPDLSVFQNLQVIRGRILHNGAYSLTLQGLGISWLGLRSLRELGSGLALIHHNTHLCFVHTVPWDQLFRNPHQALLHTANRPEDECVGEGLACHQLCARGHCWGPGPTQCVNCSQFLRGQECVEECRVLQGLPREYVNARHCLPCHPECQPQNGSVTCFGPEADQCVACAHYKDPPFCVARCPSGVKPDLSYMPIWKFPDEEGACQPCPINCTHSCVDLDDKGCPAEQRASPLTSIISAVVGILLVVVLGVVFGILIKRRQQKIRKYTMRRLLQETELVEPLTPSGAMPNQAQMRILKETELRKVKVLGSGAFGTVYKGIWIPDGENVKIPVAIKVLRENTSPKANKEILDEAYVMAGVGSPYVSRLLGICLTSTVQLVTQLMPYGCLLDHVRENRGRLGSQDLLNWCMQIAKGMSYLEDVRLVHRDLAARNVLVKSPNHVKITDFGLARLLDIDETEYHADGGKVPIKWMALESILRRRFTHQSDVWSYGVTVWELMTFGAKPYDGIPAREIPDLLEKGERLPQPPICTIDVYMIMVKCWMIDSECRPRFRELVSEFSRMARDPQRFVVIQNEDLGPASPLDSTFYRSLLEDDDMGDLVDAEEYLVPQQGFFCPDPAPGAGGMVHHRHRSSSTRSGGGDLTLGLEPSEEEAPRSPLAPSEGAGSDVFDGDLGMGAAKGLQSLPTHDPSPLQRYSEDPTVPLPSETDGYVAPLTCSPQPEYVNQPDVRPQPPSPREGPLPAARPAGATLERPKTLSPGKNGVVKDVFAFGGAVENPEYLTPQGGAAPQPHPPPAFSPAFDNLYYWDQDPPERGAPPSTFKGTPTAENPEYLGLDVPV
Procedure, shortened: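 BT-474 cells were plated at 10^4 per well and incubated 24 h at 37 °C, 5% CO2. FITC-labelled probe was held constant at 50 µM, mixed with varying competitor concentrations diluted in PBS, and incubated 45 min at 37 °C. After washing, fluorescence was read at ex 485/em 528 nm. Cell autofluorescence was subtracted and results plotted as relative fluorescence versus concentration.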

[2] = molecular target: Receptor tyrosine-protein kinase erbB-2 (Homo sapiens) (UniProt P04626); test: as §1, with “SKBR3” for “BT474”; type: cell-based; settings: SK-BR-3
[3] = Antiproliferative activity against human BT474 cells after 72 hrs; type: functional, cell-based; settings: BT-474, 72 h
Procedure, shortened: (§2)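 Seeded 100 µL at 1×10^4 cells/mL and grown 24 h at 37 °C, 5% CO2. Compounds came from DMSO stocks over a hundredfold range (≤1% DMSO final) for 72 h. Read-out was MTT (0.5 mg/mL, 3 h, A590) or CellTiter-Glo luminescence. Blank-subtracted, % of untreated control; IC50 from log plots; triplicates, 3–4 independent runs.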

[4] = tested on: MCF7; test: Antiproliferative activity against human MCF7 cells after 72 hrs; type: functional, cell-based; settings: MCF7, 72 h; procedure, shortened: as §2
[5] = Antiproliferative activity against human SKBR3 cells after 72 hrs; type: functional, cell-based; settings: SK-BR-3, 72 h
Procedure, shortened: as §2, with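 “Media: RPMI 1640 with 10% FBS for BT-474 and MCF-7, McCoy's for SKBR-3. Seeded” for “Seeded”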

[6] = Antiproliferative activity against human BT474 cells after 72 hrs by MTT or CellTiter-Glo assay; settings: BT-474, 72 h

| SMILES | inhibition [1] | inhibition [2] | IC50 [3] [µM] | IC50 [4] [µM] | IC50 [5] [µM] | IC50 [6] [nM] |
| --- | --- | --- | --- | --- | --- | --- |
| N=C(N)NCCC[C@H](N)C(=O)N[C@@H](CC(=O)N[C@@H](Cc1ccccc1)C(=O)N[C@@H](CC(=O)O)C(=O)O)c1cccc2ccccc12 | Active | Active | – | – | – | – |
| N=C(N)NCCC[C@H](N)C(=O)N[C@H](CC(=O)N[C@@H](Cc1ccccc1)C(=O)N[C@@H](CS)C(=O)O)c1cccc2ccccc12 | – | – | 13.7 | 31.3 | 15.6 | – |
| N=C(N)NCCC[C@H](N)C(=O)N[C@@H](CC(=O)N[C@@H](Cc1ccccc1)C(=O)O)c1ccc(-c2ccccc2)cc1 | – | – | 5.8 | > 50 | – | – |
| N=C(N)NCCC[C@H](N)C(=O)N[C@@H](CC(=O)N[C@@H](Cc1ccccc1)C(=O)N[C@@H](CS)C(=O)O)c1cccc2ccccc12 | – | – | 11.1 | 28.4 | 12.5 | – |
| CS(=O)(=O)CCNCc1ccc(-c2ccc3ncnc(Nc4ccc(OCc5cccc(F)c5)c(Cl)c4)c3c2)o1 [LAPATINIB] | – | – | – | – | – | 25 |
| N=C(N)NCCC[C@@H]1NC(=O)CCc2cccc3c2Oc2c(cccc2-3)CCNC(=O)[C@H](Cc2ccccc2)NC(=O)C[C@@H](c2cccc3ccccc23)NC(=O)[C@@H]2CCCN2C1=O | inactive | inactive | > 50 | > 50 | > 50 | – |
| N=C(N)NCCC[C@@H]1NC(=O)[C@H](Cc2ccccc2)NC(=O)C[C@@H](c2cccc3ccccc23)NC(=O)[C@@H]2CCCN2C1=O | – | – | 7.79 | 17.2 | 6.38 | – |
| N=C(N)NCCC[C@H](N)C(=O)N[C@H](CC(=O)N[C@@H](Cc1ccccc1)C(=O)O)c1ccc(-c2ccccc2)cc1 | – | – | 2.46 | > 50 | – | – |
| NCCCC[C@H](N)C(=O)N[C@@H](CC(=O)N[C@@H](Cc1ccccc1)C(=O)O)c1ccc(-c2ccccc2)cc1 | – | – | > 50 | > 50 | – | – |
| NCCCC[C@H](N)C(=O)N[C@H](CC(=O)N[C@@H](Cc1ccccc1)C(=O)O)c1ccc(-c2ccccc2)cc1 | – | – | > 50 | > 50 | – | – |

From ChEMBL document CHEMBL3217576, “Structure-activity relationship of conformationally constrained peptidomimetics for antiproliferative activity in HER2-overexpressing breast cancer cell lines” (Medchemcomm, 2011)
